From ChEMBL document CHEMBL3352534, “A prodrug strategy for the oral delivery of a poorly soluble HCV NS5B thumb pocket 1 polymerase inhibitor using self-emulsifying drug delivery systems (SEDDS)” (Bioorg Med Chem Lett, 2015)
Values after ≈ are worked out from the molar mass of the structure shown.

Legend:
Liver microsome [1] = assay: Prodrug conversion in rat liver microsomes assessed as half life
Liver microsome [2] = assay: Prodrug conversion in human liver microsomes assessed as half life
[3] = Prodrug conversion in simulated gastric fluid assessed as half life; format: ADME; details: simulated gi fluid
Method in brief: (§1)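 Incubations used 2 µM compound at 37 °C in either SGF (0.2% NaCl/HCl, pH 1.2, pepsin 3.2 mg/mL) or SIF (KH2PO4/NaOH, pH 7.5, pancreatin 10 mg/mL). Samples were quenched 1:2 with acetonitrile/methanol 1:1 and analysed by HPLC. t1/2 = 0.693/first-order disappearance rate.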

[4] = Prodrug conversion in simulated intestinal fluid assessed as half life; format: ADME; details: simulated gi fluid; method in brief: as §1
Plasma [5] = assay: Prodrug conversion in human plasma assessed as half life
Plasma [6] = assay: Prodrug conversion in rat plasma assessed as half life; format: ADME, cell-free
Method in brief: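 Rat plasma (from centrifuged whole blood) was incubated with 2 µM compound at 37 °C. Samples were quenched 1:3 with acetonitrile/methanol 1:1, centrifuged and analysed by HPLC-PDA. Half-life was taken as 0.693/first-order rate of loss of the starting compound.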

Intestine = assay: Prodrug conversion in rat intestinal microsomes assessed as half life
[7] = Prodrug conversion in human intestinal microsomes assessed as half life
[8] = Cmax in rat plasma at 10 mg/kg, po using 10.6% PEG400, 5.4% Cremophor EL, 2.6% Labrasol, 1.4% Capmul MCM in water (80%) vehicle; format: ADME, organism-based; design: dose 10 mg/kg, route oral; details: plasma
Method in brief: (§2)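 Fasted rats were given a single 10 mg/kg oral dose, with n = 3 per dose and route. Plasma was extracted by solid-phase extraction. Analysis used HPLC with diode-array UV (200–400 nm, peak height at best S/N) or LC/MS. Calibration standards were made in blank plasma, with LOQ 7–14 ng/mL. Parameters came from noncompartmental analysis.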

[9] = AUC in rat plasma at 10 mg/kg, po using 10.6% PEG400, 5.4% Cremophor EL, 2.6% Labrasol, 1.4% Capmul MCM in water (80%) vehicle; format: ADME, organism-based; design: dose 10 mg/kg, route oral; details: plasma; method in brief: as §2
Rattus norvegicus [10] = assay: Cmax in rat plasma assessed as (E)-3-(4-(1-(2-(5-chloropyrimidin-2-yl)-3-cyclopentyl-1-methyl-1H-indole-6-carboxamido)cyclobutanecarboxamido)-2-ethoxyphenyl)acrylic acid at 10 mg/kg, po using 10.6% PEG400, 5.4% Cremophor EL, 2.6% Labrasol, 1.4% Capmul MCM in water (80%) vehicle; format: ADME, organism-based; design: dose 10 mg/kg, route oral; details: in vivo; method in brief: as §2
Rattus norvegicus [11] = assay: AUC in rat plasma assessed as (E)-3-(4-(1-(2-(5-chloropyrimidin-2-yl)-3-cyclopentyl-1-methyl-1H-indole-6-carboxamido)cyclobutanecarboxamido)-2-ethoxyphenyl)acrylic acid at 10 mg/kg, po using 10.6% PEG400, 5.4% Cremophor EL, 2.6% Labrasol, 1.4% Capmul MCM in water (80%) vehicle; format: ADME, organism-based; design: dose 10 mg/kg, route oral; details: in vivo; method in brief: as §2
[12] = Prodrug solubility in capmul; format: ADME
[13] = Prodrug solubility in solutol; format: ADME
[14] = Prodrug solubility in Labrasol; format: ADME
[15] = Prodrug solubility in PEG400; format: ADME

CCOc1cc(NC(=O)C2(NC(=O)c3ccc4c(C5CCCC5)c(-c5ncc(Cl)cn5)n(C)c4c3)CCC2)ccc1/C=C/C(=O)OC(=O)C[C@H](O)C(=O)O
t1/2 (Liver microsome [1]): 7.92 h
t1/2 (Liver microsome [2]): 5.57 h

CCOc1cc(NC(=O)C2(NC(=O)c3ccc4c(C5CCCC5)c(-c5ncc(Cl)cn5)n(C)c4c3)CCC2)ccc1/C=C/C(=O)N[C@@H](CC(=O)O)C(N)=O
t1/2 [3]: > 5 h
t1/2 [4]: 0.067 h

CCOc1cc(NC(=O)C2(NC(=O)c3ccc4c(C5CCCC5)c(-c5ncc(Cl)cn5)n(C)c4c3)CCC2)ccc1/C=C/C(=O)N[C@@H](CCC(=O)O)C(N)=O
t1/2 [3]: 0.533 h
t1/2 [4]: 4.23 h

CCOc1cc(NC(=O)C2(NC(=O)c3ccc4c(C5CCCC5)c(-c5ncc(Cl)cn5)n(C)c4c3)CCC2)ccc1/C=C/C(=O)N[C@@H](CCCNC(=N)N)C(N)=O
t1/2 [3]: 0.467 h

CCOc1cc(NC(=O)C2(NC(=O)c3ccc4c(C5CCCC5)c(-c5ncc(Cl)cn5)n(C)c4c3)CCC2)ccc1/C=C/C(=O)OCC[N+](C)(C)C.[Br-]
t1/2 [3]: 0.417 h
t1/2 (Liver microsome [1]): 1.73 h
t1/2 (Liver microsome [2]): > 5 h

CCOc1cc(NC(=O)C2(NC(=O)c3ccc4c(C5CCCC5)c(-c5ncc(Cl)cn5)n(C)c4c3)CCC2)ccc1/C=C/C(=O)NCCO
t1/2 (Liver microsome [1]): 1.48 h
t1/2 (Liver microsome [2]): 1.63 h

CCOc1cc(NC(=O)C2(NC(=O)c3ccc4c(C5CCCC5)c(-c5ncc(Cl)cn5)n(C)c4c3)CCC2)ccc1/C=C/C(=O)N(C)CCO
t1/2 (Liver microsome [1]): 2.25 h
t1/2 (Liver microsome [2]): 1.3 h

CCOc1cc(NC(=O)C2(NC(=O)c3ccc4c(C5CCCC5)c(-c5ncc(Cl)cn5)n(C)c4c3)CCC2)ccc1/C=C/C(=O)OCC(=O)O
t1/2 (Liver microsome [1]): 1.17 h
t1/2 (Liver microsome [2]): 3.1 h

CCOC(=O)/C=C/c1ccc(NC(=O)C2(NC(=O)c3ccc4c(C5CCCC5)c(-c5ncc(Cl)cn5)n(C)c4c3)CCC2)cc1OCC
t1/2 (Plasma [5]): > 5 h
t1/2 (Plasma [6]): 8.18 h
t1/2 [3]: 0.333 h
t1/2 (Intestine): > 5 h
t1/2 [4]: > 5 h
t1/2 (Liver microsome [1]): 3.07 h
t1/2 [7]: > 5 h
t1/2 (Liver microsome [2]): > 5 h

CCCOC(=O)/C=C/c1ccc(NC(=O)C2(NC(=O)c3ccc4c(C5CCCC5)c(-c5ncc(Cl)cn5)n(C)c4c3)CCC2)cc1OCC
t1/2 (Plasma [5]): > 5 h
t1/2 (Plasma [6]): 15.2 h
t1/2 [3]: 2.23 h
t1/2 (Intestine): > 5 h
t1/2 [4]: > 5 h
t1/2 (Liver microsome [1]): 0.35 h
t1/2 [7]: > 5 h
t1/2 (Liver microsome [2]): > 5 h

CCOc1cc(NC(=O)C2(NC(=O)c3ccc4c(C5CCCC5)c(-c5ncc(Cl)cn5)n(C)c4c3)CCC2)ccc1/C=C/C(=O)OCCC(C)C
t1/2 (Plasma [5]): 6.18 h
t1/2 (Plasma [6]): 18.02 h
t1/2 [3]: 1.43 h
t1/2 (Intestine): > 5 h
t1/2 [4]: > 5 h
t1/2 (Liver microsome [1]): 1.42 h
t1/2 [7]: > 5 h
t1/2 (Liver microsome [2]): > 5 h

CCCCCCOC(=O)/C=C/c1ccc(NC(=O)C2(NC(=O)c3ccc4c(C5CCCC5)c(-c5ncc(Cl)cn5)n(C)c4c3)CCC2)cc1OCC
t1/2 [3]: 0.883 h
t1/2 (Liver microsome [1]): 12.7 h
t1/2 (Liver microsome [2]): 17.88 h
Cmax [8]: 400 nM
AUC [9]: 2.2 µM·h
Cmax (Rattus norvegicus [10]): 200 nM
AUC (Rattus norvegicus [11]): 3.2 µM·h

CCOc1cc(NC(=O)C2(NC(=O)c3ccc4c(C5CCCC5)c(-c5ncc(Cl)cn5)n(C)c4c3)CCC2)ccc1/C=C/C(=O)OCC(Cl)(Cl)Cl
t1/2 (Plasma [5]): > 5 h
t1/2 (Plasma [6]): 1.3 h
t1/2 [3]: 1.75 h
t1/2 (Intestine): > 5 h
t1/2 [4]: > 5 h
t1/2 (Liver microsome [1]): 0.233 h
t1/2 [7]: > 5 h
t1/2 (Liver microsome [2]): > 5 h

CCOc1cc(NC(=O)C2(NC(=O)c3ccc4c(C5CCCC5)c(-c5ncc(Cl)cn5)n(C)c4c3)CCC2)ccc1/C=C/C(=O)OCc1ccccc1
t1/2 (Plasma [5]): > 5 h
t1/2 (Plasma [6]): 2.23 h
t1/2 [3]: 1.83 h
t1/2 (Intestine): > 5 h
t1/2 [4]: > 5 h
t1/2 (Liver microsome [1]): 2.17 h
t1/2 [7]: > 5 h
t1/2 (Liver microsome [2]): > 5 h

CCOc1cc(NC(=O)C2(NC(=O)c3ccc4c(C5CCCC5)c(-c5ncc(Cl)cn5)n(C)c4c3)CCC2)ccc1/C=C/C(=O)OCCOc1ccccc1
t1/2 (Liver microsome [1]): 16.5 h
t1/2 (Liver microsome [2]): > 5 h

CCOc1cc(NC(=O)C2(NC(=O)c3ccc4c(C5CCCC5)c(-c5ncc(Cl)cn5)n(C)c4c3)CCC2)ccc1/C=C/C(=O)OCCOCCOC
t1/2 (Liver microsome [1]): 1.07 h
t1/2 (Liver microsome [2]): 0.85 h
solubility [12]: < 60 mg/mL
solubility [13]: < 100 mg/mL
solubility [14]: < 30 mg/mL
Cmax [8]: 30 nM
AUC [9]: 0.1 µM·h
Cmax (Rattus norvegicus [10]): 4600 nM
AUC (Rattus norvegicus [11]): 23.1 µM·h

CCOc1cc(NC(=O)C2(NC(=O)c3ccc4c(C5CCCC5)c(-c5ncc(Cl)cn5)n(C)c4c3)CCC2)ccc1/C=C/C(=O)OCCNN1CCCC1
t1/2 (Liver microsome [1]): 0.783 h
t1/2 (Liver microsome [2]): 0.683 h
solubility [12]: < 100 mg/mL
solubility [13]: < 100 mg/mL
solubility [14]: < 100 mg/mL
Cmax [8]: 40 nM
AUC [9]: 0.06 µM·h
Cmax (Rattus norvegicus [10]): 6100 nM
AUC (Rattus norvegicus [11]): 25.6 µM·h

CCOc1cc(NC(=O)C2(NC(=O)c3ccc4c(C5CCCC5)c(-c5ncc(Cl)cn5)n(C)c4c3)CCC2)ccc1/C=C/C(=O)OCOC(=O)C(C)(C)C
t1/2 [3]: < 0.033 h
t1/2 (Liver microsome [1]): 5.6 h
t1/2 (Liver microsome [2]): 4.12 h
Cmax [8]: 40 nM
AUC [9]: 0.3 µM·h
Cmax (Rattus norvegicus [10]): 1700 nM
AUC (Rattus norvegicus [11]): 19.6 µM·h

CCOc1cc(NC(=O)C2(NC(=O)c3ccc4c(C5CCCC5)c(-c5ncc(Cl)cn5)n(C)c4c3)CCC2)ccc1/C=C/C(=O)OCC(=O)OC
t1/2 (Liver microsome [1]): 2.08 h
t1/2 (Liver microsome [2]): 2.1 h

CCOC(=O)COC(=O)/C=C/c1ccc(NC(=O)C2(NC(=O)c3ccc4c(C5CCCC5)c(-c5ncc(Cl)cn5)n(C)c4c3)CCC2)cc1OCC
t1/2 (Liver microsome [1]): 2.45 h
t1/2 (Liver microsome [2]): 1.6 h

CCCCOC(=O)COC(=O)/C=C/c1ccc(NC(=O)C2(NC(=O)c3ccc4c(C5CCCC5)c(-c5ncc(Cl)cn5)n(C)c4c3)CCC2)cc1OCC
t1/2 (Liver microsome [1]): 15.8 h
t1/2 (Liver microsome [2]): 5.98 h

CCOc1cc(NC(=O)C2(NC(=O)c3ccc4c(C5CCCC5)c(-c5ncc(Cl)cn5)n(C)c4c3)CCC2)ccc1/C=C/C(=O)OCC(=O)OCc1ccccc1
t1/2 (Plasma [5]): > 5 h
t1/2 (Plasma [6]): 6.6 h
t1/2 [3]: 3.03 h
t1/2 (Intestine): > 5 h
t1/2 [4]: 1.63 h
t1/2 (Liver microsome [1]): 2.2 h
t1/2 [7]: > 5 h
t1/2 (Liver microsome [2]): 26.15 h

CCOc1cc(NC(=O)C2(NC(=O)c3ccc4c(C5CCCC5)c(-c5ncc(Cl)cn5)n(C)c4c3)CCC2)ccc1/C=C/C(=O)OCC(=O)OCc1ccc(Cl)cc1
t1/2 (Liver microsome [1]): 11.4 h
t1/2 (Liver microsome [2]): 5.62 h

CCOc1cc(NC(=O)C2(NC(=O)c3ccc4c(C5CCCC5)c(-c5ncc(Cl)cn5)n(C)c4c3)CCC2)ccc1/C=C/C(=O)OCC(N)=O
t1/2 [3]: 0.6 h
t1/2 (Liver microsome [1]): 0.383 h
t1/2 (Liver microsome [2]): 0.983 h
solubility [12]: < 200 mg/mL
solubility [13]: 200 mg/mL (≈ 286 mM)
solubility [14]: > 200 mg/mL
solubility [15]: > 200 mg/mL
Cmax [8]: 40 nM
AUC [9]: 0.13 µM·h
Cmax (Rattus norvegicus [10]): 4400 nM
AUC (Rattus norvegicus [11]): 16.7 µM·h

CCOc1cc(NC(=O)C2(NC(=O)c3ccc4c(C5CCCC5)c(-c5ncc(Cl)cn5)n(C)c4c3)CCC2)ccc1/C=C/C(=O)OCC(=O)NC
t1/2 (Liver microsome [1]): 0.5 h
t1/2 (Liver microsome [2]): 0.567 h
solubility [12]: < 200 mg/mL
solubility [13]: < 200 mg/mL
solubility [14]: 200 mg/mL (≈ 280 mM)
solubility [15]: > 200 mg/mL

CCCN(C)C(=O)COC(=O)/C=C/c1ccc(NC(=O)C2(NC(=O)c3ccc4c(C5CCCC5)c(-c5ncc(Cl)cn5)n(C)c4c3)CCC2)cc1OCC
t1/2 (Liver microsome [1]): 0.317 h
t1/2 (Liver microsome [2]): 0.317 h
solubility [12]: < 200 mg/mL
solubility [13]: < 200 mg/mL
solubility [14]: < 200 mg/mL
solubility [15]: < 200 mg/mL

CCOc1cc(NC(=O)C2(NC(=O)c3ccc4c(C5CCCC5)c(-c5ncc(Cl)cn5)n(C)c4c3)CCC2)ccc1/C=C/C(=O)OCC(=O)N(C)C(C)C
t1/2 (Liver microsome [1]): 0.267 h
t1/2 (Liver microsome [2]): 0.65 h
solubility [12]: < 200 mg/mL
solubility [13]: < 200 mg/mL
solubility [14]: < 200 mg/mL
solubility [15]: > 200 mg/mL

CCOc1cc(NC(=O)C2(NC(=O)c3ccc4c(C5CCCC5)c(-c5ncc(Cl)cn5)n(C)c4c3)CCC2)ccc1/C=C/C(=O)OCC(=O)N1CCCC1
t1/2 (Liver microsome [1]): 1.47 h
t1/2 (Liver microsome [2]): 1.65 h
solubility [12]: < 200 mg/mL
solubility [13]: 200 mg/mL (≈ 265 mM)
solubility [14]: 200 mg/mL (≈ 265 mM)
solubility [15]: > 200 mg/mL
